tested on: not listed separately; experiment: Compound was evaluated for the ionization constant (pKa) by using potentiometric titration (ionization of end group); assay type: physicochemical; conditions: not given
In short: (§1)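 Potentiometric titration of the hydrochloride salt with water as solvent.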

With CN/C(=N\CCSCc1nc[nH]c1C)NC#N [CIMETIDINE] as the molecule, how does the pKa read?
Its pKa is -0.4.

For CC(C)/N=C/Nc1ccc(-c2c[nH]cn2)cc1.Cl, which pKa is on record?
Its pKa is 8.88.

For NCCc1c[nH]cn1 [HISTAMINE], which pKa is on record?
The pKa was 9.81.

target: Histamine H2 receptor (Cavia porcellus) (UniProt P47747); experiment: Evaluated in vitro for histamine H2 receptor antagonist activity by using histamine-stimulated chronotropic response of the guinea pig atrium; assay type: functional, tissue-based; conditions: Cardiac atrium
In short: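 A cumulative histamine concentration–response curve (rate) was then repeated with successive antagonist concentrations, each pre-incubated 30 min. Dose ratios compared histamine concentrations giving half-maximal stimulation with and without antagonist.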

Sequence of Histamine H2 receptor (Cavia porcellus) (P47747 whole entry): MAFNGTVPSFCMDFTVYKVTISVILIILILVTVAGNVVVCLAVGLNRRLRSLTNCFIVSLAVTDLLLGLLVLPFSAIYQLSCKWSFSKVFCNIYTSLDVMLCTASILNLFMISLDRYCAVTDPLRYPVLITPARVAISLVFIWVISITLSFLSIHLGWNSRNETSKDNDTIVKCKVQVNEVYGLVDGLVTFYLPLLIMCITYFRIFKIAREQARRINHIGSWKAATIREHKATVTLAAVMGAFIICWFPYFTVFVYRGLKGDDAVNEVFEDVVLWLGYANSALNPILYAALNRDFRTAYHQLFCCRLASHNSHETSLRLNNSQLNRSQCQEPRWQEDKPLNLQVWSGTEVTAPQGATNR

For C/N=C\Nc1ccc(-c2c[nH]cn2)cc1.Cl, which Kb is on record?
The Kb was 1200 nM.

For CNC(=N)c1cccc(-c2c[nH]cn2)c1.Cl, which Kb is on record?
The Kb was 8700 nM.

For CC/N=C/Nc1ccc(-c2c[nH]cn2)cc1.Cl, which Kb is on record?
Its Kb is 19 nM.

For Cl.N=C(N)Nc1cccc(-c2c[nH]cn2)c1, which Kb is on record?
Its Kb is 5500 nM.

For C=CC/N=C/Nc1ccc(-c2c[nH]cn2)cc1.O=C(O)/C=C/C(=O)O, which Kb is on record?
Its Kb is 13 nM.

For CC(C)/N=C/Nc1ccc(-c2c[nH]cn2)cc1.Cl, which Kb is on record?
Its Kb is 24 nM.

With C/N=C(/N)Nc1cccc(-c2c[nH]cn2)c1.Cl as the molecule, how does the Kb read?
The Kb was 4400 nM.

Which Kb does the source give for CC(C)C/N=C/Nc1ccc(-c2c[nH]cn2)cc1.Cl here?
Its Kb is 69 nM.

Which Kb does the source give for CCC/N=C/Nc1ccc(-c2c[nH]cn2)cc1.Cl here?
The Kb was 32 nM.

With Cl.N=C(N)c1cccc(-c2c[nH]cn2)c1 as the molecule, how does the Kb read?
Its Kb is 7200 nM.

tested on: Rattus norvegicus; experiment: Compound was evaluated in vivo for the gastric antisecretory activity in the lumen perfused stomach of the anesthetized rat after iv administration; assay type: functional; conditions: not given
In short: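 Male Sprague–Dawley rats (250 g) were anesthetized with urethane (1 g/kg) and given a lumen-perfused stomach preparation. Acid secretion was driven by constant i.v. histamine infusion [1 mg/(kg h)]. ED50 was taken from the regression line of percent inhibition of acid output.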

For C/N=C\Nc1ccc(-c2c[nH]cn2)cc1.Cl, which ED50 is on record?
The ED50 was 1.1 mg/kg.

Which ED50 does the source give for CN/C(=N\CCSCc1nc[nH]c1C)NC#N [CIMETIDINE] here?
Its ED50 is 0.56 mg/kg.

For CNC(=N)c1cccc(-c2c[nH]cn2)c1.Cl, which ED50 is on record?
Its ED50 is 3.5 mg/kg.

For CC/N=C/Nc1ccc(-c2c[nH]cn2)cc1.Cl, which ED50 is on record?
Its ED50 is 0.02 mg/kg.

Which ED50 does the source give for Cl.N=C(N)Nc1cccc(-c2c[nH]cn2)c1 here?
Its ED50 is 3.2 mg/kg.

For C=CC/N=C/Nc1ccc(-c2c[nH]cn2)cc1.O=C(O)/C=C/C(=O)O, which ED50 is on record?
The ED50 was 0.024 mg/kg.

Which ED50 does the source give for CC(C)/N=C/Nc1ccc(-c2c[nH]cn2)cc1.Cl here?
Its ED50 is 0.019 mg/kg.

With CC(C)(C)/N=C/Nc1ccc(-c2c[nH]cn2)cc1.O=S(=O)(O)O as the molecule, how does the ED50 read?
The ED50 was 0.017 mg/kg.

For C/N=C(/N)Nc1cccc(-c2c[nH]cn2)c1.Cl, which ED50 is on record?
Its ED50 is 3.6 mg/kg.

With CC(C)C/N=C/Nc1ccc(-c2c[nH]cn2)cc1.Cl as the molecule, how does the ED50 read?
The ED50 was 0.026 mg/kg.

For CCC/N=C/Nc1ccc(-c2c[nH]cn2)cc1.Cl, which ED50 is on record?
Its ED50 is 0.011 mg/kg.

Which ED50 does the source give for Cl.N=C(N)c1cccc(-c2c[nH]cn2)c1 here?
The ED50 was 10 mg/kg.

tested on: not listed separately; experiment: Compound was evaluated for the ionization constant (pKa) by using potentiometric titration (ionization of imidazole group); assay type: physicochemical; conditions: not given; in short: as §1

Which pKa does the source give for CC(C)/N=C/Nc1ccc(-c2c[nH]cn2)cc1.Cl here?
The pKa was 5.58.

Which pKa does the source give for NCCc1c[nH]cn1 [HISTAMINE] here?
The pKa was 6.07.
